# Assay results reported in ChEMBL document CHEMBL1147105, “In vitro and in vivo activities of PD 0305970 and PD 0326448, new bacterial gyrase/topoisomerase inhibitors with potent antibacterial activities versus multidrug-resistant gram-positive and fastidious organism groups” (2007).
# The source made the active and inactive calls.
# What was measured:
# Streptococcus pneumoniae [1] = assay: Antibacterial activity against quinolone-resistant Streptococcus pneumoniae SP4333 infected twice daily orally dosed CD1 mouse; assay type: functional; conditions: po; for ED50: read-out: PD50
# Outline: (§1)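 Pneumonia model in CD1 mice (n = 8), anaesthetised with ketamine i.p. Intranasal instillation of 50 μl of broth culture (10^8–10^9 CFU/ml, OD600 0.70), confirmed by plate counts. Oral therapy began 24 h post-challenge. Dosing was either once daily for 1 day or twice daily for 3 days. The result was given as the PD50 (mg/kg).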
# Streptococcus pneumoniae [2] = assay: Antibacterial efficacy against Streptococcus pneumoniae SVI infected orally dosed CD1 mouse model; assay type: functional; conditions: po; for ED50: read-out: PD50
# Outline: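 Sepsis model in female CD1 mice (6–8 weeks, 18–22 g). Lethal i.p. challenge (0.5 ml) at ≥100 median lethal doses. Streptococci were given in Todd-Hewitt broth; other organisms were given with 20% hog gastric mucin. A single oral gavage dose (0.5 ml, in 0.5% methylcellulose) was given at the time of challenge. The PD50 (mg/kg) was calculated by probit analysis.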
# Streptococcus pneumoniae [3] = assay: Antibacterial activity against Streptococcus pneumoniae SVI infected once daily orally dosed CD1 mouse; assay type: functional; conditions: po; for ED50: read-out: PD50; outline: as §1
# Escherichia coli = assay: Antibacterial efficacy against Escherichia coli Vogel infected orally dosed CD1 mouse model; assay type: functional
# Outline: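 Female CD1 mice, 6–8 weeks old (18–22 g), challenged intraperitoneally (0.5 ml) with ≥100 median lethal doses suspended in 20% hog gastric mucin. Single oral gavage dose at the time of challenge, in 0.5% methylcellulose. Untreated controls of 10 mice per group. PD50 (mg/kg), the dose protecting 50% of mice from lethal infection, calculated by probit analysis.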
# Streptococcus pneumoniae [4] = assay: Antibacterial activity against Streptococcus pneumoniae 7785; assay type: functional
# Streptococcus pneumoniae [5] = assay: Antibacterial activity against Streptococcus pneumoniae 1-970-1 with gyrB Asp435Glu mutation; assay type: functional
# Streptococcus pneumoniae [6] = assay: Bactericidal activity against Streptococcus pneumoniae SV1 at 2 ug/ml by time-kill study; assay type: functional, organism-based
# Outline: (§2)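 Time-kill in 10 ml of cation-adjusted Mueller-Hinton broth with 3% lysed horse blood, without agitation. Multiples of MIC tested. Samples taken at 0, 2, 4, 6 and 24 h and plated on tryptic soy agar with 5% sheep blood after ≥250-fold dilution, detection limit 10 CFU/ml. Counts read after 24 h at 35°C. Bactericidal defined as a ≥3 log10 drop from the starting inoculum within 24 h.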
# Streptococcus pyogenes [7] = assay: Bactericidal activity against Streptococcus pyogenes C203 at 0.008 ug/ml by time-kill study; assay type: functional, organism-based; outline: as §2
# Streptococcus pyogenes [8] = assay: Bactericidal activity against Streptococcus pyogenes C203 at 2 ug/ml by time-kill study; assay type: functional, organism-based; outline: as §2
# Streptococcus pneumoniae [9] = assay: Bactericidal activity against Streptococcus pneumoniae SV1 at 0.008 ug/ml by time-kill study; assay type: functional, organism-based; outline: as §2
# Streptococcus pneumoniae [10] = assay: Antibacterial activity against Streptococcus pneumoniae 1-970-2 with gyrB Asp435Glu, Glu475Ala and parE Pro475Ser mutation; assay type: functional
Compound,ED50 (Streptococcus pneumoniae [1]) [mg/kg],ED50 (Streptococcus pneumoniae [2]) [mg/kg],ED50 (Streptococcus pneumoniae [3]) [mg/kg],MIC (Escherichia coli) [µg/mL],ED50 (Escherichia coli; read-out: PD50) [mg/kg],MIC (Streptococcus pneumoniae [4]) [µg/mL],MIC (Streptococcus pneumoniae [1]) [µg/mL],MIC (Streptococcus pneumoniae [5]) [µg/mL],MIC (Streptococcus pneumoniae [2]) [µg/mL],Activity (Streptococcus pneumoniae [6]),Activity (Streptococcus pyogenes [7]),MIC (Streptococcus pneumoniae [3]) [ng/mL],Activity (Streptococcus pyogenes [8]),Activity (Streptococcus pneumoniae [9]),MIC (Streptococcus pneumoniae [10]) [µg/mL]
C[C@H]1COc2c(N3CCN(C)CC3)c(F)cc3c(=O)c(C(=O)O)cn1c23.C[C@H]1COc2c(N3CCN(C)CC3)c(F)cc3c(=O)c(C(=O)O)cn1c23.O [LEVOFLOXACIN],> 200,69,69,–,–,–,–,–,–,–,–,–,–,–,–
Cc1c(N2CC[C@@H]([C@H](C)N)C2)c(F)cc2c(=O)n(N)c(=O)n(C3CC3)c12,4.1,2.7,3.2,1,82,0.03,0.03,0.06,0.015,Active,Active,8,Active,Active,0.125
